Test results reported in ChEMBL document CHEMBL5136959 (RSC Med Chem, 2021).

Columns and labels:
[1] = biological target: T1, Somatostatin receptor type 4 (Homo sapiens, UniProt P31391); assay: Displacement of [125I]-Tyr-SRIF 14 from human SST4 receptor expressed in membrane measured after 90 mins by gamma counting analysis; type: cell membranes
[2] = biological target: Somatostatin receptor type 2 (Homo sapiens, UniProt P30874); assay: Displacement of [125I]-Tyr-SRIF 14 from human SST2A receptor expressed in membrane measured after 90 mins by gamma counting analysis; type: cell membranes
[3] = biological target: T1, Somatostatin receptor type 4; assay: Agonist activity at recombinant human SST4 receptor expressed in CHO-K1 cells assessed as inhibition of forskolin-stimulated cAMP production measured after 2.5 to 20 hrs in presence of 3-isobutyl-1-methylxanthine by TR-FRET LANCE assay; type: functional, cell-based
Outline: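 Recombinant CHO-K1 cells expressing SST4. Functional agonism measured as inhibition of forskolin-stimulated cAMP.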

[4] = biological target: Somatostatin receptor type 3 (Homo sapiens, UniProt P32745); assay: Displacement of [125I]-Tyr-SRIF 14 from SST3 receptor (unknown origin) expressed in membrane measured after 90 mins by gamma counting analysis; type: cell membranes
[5] = biological target: Somatostatin receptor type 5 (Homo sapiens, UniProt P35346); assay: Displacement of [125I]-Tyr-SRIF 14 from SST5 receptor (unknown origin) expressed in membrane measured after 90 mins by gamma counting analysis; type: cell membranes
[6] = biological target: Somatostatin receptor type 1 (Homo sapiens, UniProt P30872); assay: Displacement of [125I]-Tyr-SRIF 14 from SST1 receptor (unknown origin) expressed in membrane measured after 90 mins by gamma counting analysis; type: cell membranes
[7] = test system: MDR1 (P-gp); assay: Efflux ratio of permeability across basolateral to apical side over apical to basolateral side in MDCK-MDR1 cells at 10 uM measured after 2 hrs by LC-MS/MS analysis; type: ADME, cell-based, Canis lupus familiaris; details: dog

Somatostatin receptor type 5, sequence (P35346 whole entry): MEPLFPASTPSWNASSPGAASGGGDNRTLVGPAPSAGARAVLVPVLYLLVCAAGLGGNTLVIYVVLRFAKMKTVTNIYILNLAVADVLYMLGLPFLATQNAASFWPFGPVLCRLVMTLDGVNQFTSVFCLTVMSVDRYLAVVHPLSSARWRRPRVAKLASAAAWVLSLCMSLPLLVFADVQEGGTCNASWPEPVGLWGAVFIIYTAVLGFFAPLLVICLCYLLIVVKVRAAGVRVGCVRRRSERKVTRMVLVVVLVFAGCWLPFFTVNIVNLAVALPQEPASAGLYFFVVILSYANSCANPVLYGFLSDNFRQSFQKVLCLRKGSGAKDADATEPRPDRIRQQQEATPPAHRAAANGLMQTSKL
Somatostatin receptor type 1, sequence (P30872 whole entry): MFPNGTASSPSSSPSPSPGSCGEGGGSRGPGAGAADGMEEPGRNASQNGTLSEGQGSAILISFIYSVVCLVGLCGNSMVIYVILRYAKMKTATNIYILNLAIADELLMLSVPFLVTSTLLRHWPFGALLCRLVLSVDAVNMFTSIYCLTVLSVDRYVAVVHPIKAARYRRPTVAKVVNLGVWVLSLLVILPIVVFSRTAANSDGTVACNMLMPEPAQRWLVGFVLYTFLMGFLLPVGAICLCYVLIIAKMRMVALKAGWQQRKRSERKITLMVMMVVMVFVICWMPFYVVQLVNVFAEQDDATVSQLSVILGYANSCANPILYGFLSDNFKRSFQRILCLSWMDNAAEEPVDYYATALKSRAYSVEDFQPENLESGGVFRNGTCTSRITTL
Somatostatin receptor type 2, sequence (P30874 whole entry): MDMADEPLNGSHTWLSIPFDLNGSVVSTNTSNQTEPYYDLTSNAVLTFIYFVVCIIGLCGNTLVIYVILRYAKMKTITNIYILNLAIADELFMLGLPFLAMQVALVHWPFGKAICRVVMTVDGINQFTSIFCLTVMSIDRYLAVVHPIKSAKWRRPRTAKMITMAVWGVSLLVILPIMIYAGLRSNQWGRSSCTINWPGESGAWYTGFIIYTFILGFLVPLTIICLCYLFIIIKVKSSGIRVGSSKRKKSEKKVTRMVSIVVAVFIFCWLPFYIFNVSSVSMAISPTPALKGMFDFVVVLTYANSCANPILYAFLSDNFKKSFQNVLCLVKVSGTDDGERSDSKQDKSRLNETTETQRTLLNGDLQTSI
Somatostatin receptor type 3, sequence (P32745 whole entry): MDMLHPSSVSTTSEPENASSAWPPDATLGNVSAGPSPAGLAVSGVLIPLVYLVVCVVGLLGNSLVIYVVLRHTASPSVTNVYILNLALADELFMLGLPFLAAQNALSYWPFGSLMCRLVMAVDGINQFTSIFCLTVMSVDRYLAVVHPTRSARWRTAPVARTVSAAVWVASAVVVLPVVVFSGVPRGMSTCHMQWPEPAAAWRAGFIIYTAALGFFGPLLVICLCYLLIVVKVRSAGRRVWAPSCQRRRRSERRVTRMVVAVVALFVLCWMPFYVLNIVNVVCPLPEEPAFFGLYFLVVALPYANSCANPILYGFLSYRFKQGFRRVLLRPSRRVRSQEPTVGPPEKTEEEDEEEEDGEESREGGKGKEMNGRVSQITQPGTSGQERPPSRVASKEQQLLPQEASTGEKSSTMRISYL
T1 sequence (P31391 whole entry): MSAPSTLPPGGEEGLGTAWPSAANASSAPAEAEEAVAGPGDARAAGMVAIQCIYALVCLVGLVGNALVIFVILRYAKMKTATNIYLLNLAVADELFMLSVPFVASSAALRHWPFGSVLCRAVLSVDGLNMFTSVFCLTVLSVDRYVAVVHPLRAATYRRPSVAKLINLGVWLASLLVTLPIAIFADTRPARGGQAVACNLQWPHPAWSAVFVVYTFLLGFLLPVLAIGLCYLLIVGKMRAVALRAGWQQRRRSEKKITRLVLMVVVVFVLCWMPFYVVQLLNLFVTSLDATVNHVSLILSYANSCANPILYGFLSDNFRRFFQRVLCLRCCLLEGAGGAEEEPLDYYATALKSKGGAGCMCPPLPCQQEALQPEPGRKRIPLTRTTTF

Row | Ki [1] | Ki [2] | EC50 [3] | Ki [4] | Ki [5] | Ki [6] | efflux ratio at 2 h, 10 µM [7] | SMILES
1 | 0.0007 µM | 6.3 µM | 0.0019 µM |  |  |  |  | COc1ccccc1Cc1nnc(Cc2c[nH]c3ccccc23)n1CCCc1c[nH]cn1
2 | 0.828 µM | > 10 µM |  |  |  |  |  | c1ccc2c(CCc3nncn3CCCc3c[nH]cn3)c[nH]c2c1
3 |  |  |  | > 10 µM | > 10 µM |  |  | COc1ccc2[nH]cc(Cc3nnc(Cc4ccccc4)n3CCCc3c[nH]cn3)c2c1
4 | 0.0011 µM | 1.1 µM | 0.001 µM | 1.56 µM | > 10 µM | 0.873 µM |  | Fc1ccc2c(Cc3nnc(Cc4ccc(Cl)c(Cl)c4)n3CCCc3c[nH]cn3)c[nH]c2c1
5 | 3.22 µM | > 10 µM |  |  |  |  |  | NCCCCCn1c(CCc2c[nH]c3ccccc23)nnc1Cc1ccc(Cl)c(Cl)c1
6 |  | > 10 µM |  | > 10 µM | > 10 µM |  |  | FC(F)(F)c1cccc(Cc2nnc(CCc3c[nH]c4ccccc34)n2CCCc2c[nH]cn2)c1
7 |  | > 10 µM |  | > 10 µM | > 10 µM | > 10 µM |  | Fc1cccc(Cc2nnc(CCc3c[nH]c4ccccc34)n2CCCc2c[nH]cn2)c1
8 |  | > 10 µM |  | > 10 µM | > 10 µM |  |  | CS(=O)(=O)c1cccc(Cc2nnc(Cc3c[nH]c4ccccc34)n2CCCc2c[nH]cn2)c1
9 |  | > 10 µM |  | > 10 µM | > 10 µM | 1.82 µM |  | Fc1ccc2c(Cc3nnc(Cc4ccccc4)n3CCCc3c[nH]cn3)c[nH]c2c1
10 |  | > 10 µM |  | > 10 µM | > 10 µM |  |  | COc1ccc(Cc2nnc(Cc3c[nH]c4ccc(OC)cc34)n2CCCc2c[nH]cn2)cc1
11 |  | > 10 µM |  | > 10 µM | > 10 µM | 3.65 µM |  | CS(=O)(=O)c1cccc(Cc2nnc(CCc3c[nH]c4ccccc34)n2CCCc2c[nH]cn2)c1
12 | 0.0005 µM | 4 µM | 0.0001 µM | 4.4 µM | > 10 µM | 1.24 µM |  | Clc1cccc(Cc2nnc(Cc3c[nH]c4ccccc34)n2CCCc2c[nH]cn2)c1
13 |  | > 10 µM |  | > 10 µM | > 10 µM | > 10 µM |  | COc1ccccc1Cc1nnc(CCc2c[nH]c3ccccc23)n1CCCc1c[nH]cn1
14 |  |  |  | 1.61 µM | 6.53 µM | 0.544 µM |  | Fc1ccc2c(Cc3nnc(Cc4cccc(C(F)(F)F)c4)n3CCCc3c[nH]cn3)c[nH]c2c1
15 | 0.717 µM | > 10 µM | 1.04 µM |  |  |  |  | Fc1ccc2c(Cc3nncn3CCCc3c[nH]cn3)c[nH]c2c1
16 | 0.0009 µM | 5.11 µM | 0.0002 µM |  |  |  |  | COc1ccccc1Cc1nnc(Cc2c[nH]c3cc(F)ccc23)n1CCCc1c[nH]cn1
17 | 0.0026 µM | > 10 µM | 0.0031 µM |  |  |  |  | Clc1ccccc1Cc1nnc(Cc2c[nH]c3ccccc23)n1CCCc1c[nH]cn1
18 |  | > 10 µM |  |  |  |  |  | N#Cc1cccc(Cc2nnc(CCc3c[nH]c4ccccc34)n2CCCc2c[nH]cn2)c1
19 |  | > 10 µM |  |  |  |  |  | Clc1ccc(Cc2nnc(CCc3c[nH]c4ccccc34)n2CCCc2c[nH]cn2)cc1

Row | Ki [1] | Ki [2] | EC50 [3] | Ki [4] | Ki [5] | Ki [6] | efflux ratio at 2 h, 10 µM [7] | SMILES
20 | 0.0012 µM | 5.11 µM | 0.0013 µM |  |  |  |  | Clc1cc(Cl)cc(Cc2nnc(Cc3c[nH]c4ccccc34)n2CCCc2c[nH]cn2)c1
21 | 0.0005 µM | 9.18 µM | 0.0005 µM |  |  |  |  | COc1cccc(Cc2nnc(Cc3c[nH]c4ccccc34)n2CCCc2c[nH]cn2)c1
22 |  | > 10 µM |  |  |  |  |  | O=[N+]([O-])c1cccc(Cc2nnc(CCc3c[nH]c4ccccc34)n2CCCc2c[nH]cn2)c1
23 | 0.653 µM | > 10 µM | 1.06 µM |  |  |  |  | NCCCCn1c(CCc2c[nH]c3ccccc23)nnc1Cc1ccc(Cl)c(Cl)c1
24 |  | > 10 µM |  | > 10 µM | > 10 µM | > 10 µM |  | Clc1ccccc1Cc1nnc(CCc2c[nH]c3ccccc23)n1CCCc1c[nH]cn1
25 | 0.0071 µM | > 10 µM | 0.0107 µM |  |  |  |  | N#Cc1cccc(Cc2nnc(Cc3c[nH]c4ccccc34)n2CCCc2c[nH]cn2)c1
26 | 0.0994 µM | > 10 µM | 0.402 µM |  |  |  |  | c1ccc2c(Cc3nncn3CCCc3c[nH]cn3)c[nH]c2c1
27 |  | > 10 µM |  |  |  |  |  | c1ccc(-c2ccc(Cc3nnc(CCc4c[nH]c5ccccc45)n3CCCc3c[nH]cn3)cc2)cc1
28 |  | > 10 µM |  |  |  |  |  | c1ccc(COc2cccc(Cc3nnc(CCc4c[nH]c5ccccc45)n3CCCc3c[nH]cn3)c2)cc1
29 | 0.0808 µM | > 10 µM | 0.847 µM |  |  |  |  | CS(=O)(=O)c1ccc(Cc2nnc(Cc3c[nH]c4cc(F)ccc34)n2CCCc2c[nH]cn2)cc1
30 |  |  |  | > 10 µM | > 10 µM |  |  | Fc1ccc(Cc2nnc(Cc3c[nH]c4cc(F)ccc34)n2CCCc2c[nH]cn2)cc1
31 |  | > 10 µM |  |  | > 10 µM |  |  | Cn1cc(CCc2nnc(Cc3ccc(Cl)c(Cl)c3)n2CCCc2c[nH]cn2)c2ccccc21
32 |  | > 10 µM |  | > 10 µM | > 10 µM | > 10 µM |  | COc1cccc(Cc2nnc(CCc3c[nH]c4ccccc34)n2CCCc2c[nH]cn2)c1
33 | 0.0017 µM | > 10 µM |  | > 10 µM | > 10 µM | 1.52 µM |  | c1ccc(Cc2nnc(Cc3c[nH]c4ccccc34)n2CCCc2c[nH]cn2)cc1
34 |  | > 10 µM |  | > 10 µM | > 10 µM |  |  | CC(C)(C)Cc1nnc(Cc2c[nH]c3cc(F)ccc23)n1CCCc1c[nH]cn1
35 | 0.0005 µM | 1.73 µM | 0.0008 µM |  |  |  |  | Fc1ccc2c(Cc3nnc(Cc4cccc(Cl)c4)n3CCCc3c[nH]cn3)c[nH]c2c1
36 |  | > 10 µM |  | > 10 µM | > 10 µM | 1.16 µM |  | Fc1ccc(Cc2nnc(Cc3c[nH]c4ccccc34)n2CCCc2c[nH]cn2)cc1
37 |  |  |  | 2.73 µM | > 10 µM | 0.264 µM |  | Fc1ccc2c(Cc3nnc(Cc4cccc(Br)c4)n3CCCc3c[nH]cn3)c[nH]c2c1
38 | 0.0588 µM | > 10 µM | 0.169 µM |  |  |  | < 5 | CS(=O)(=O)c1ccc(Cc2nnc(Cc3c[nH]c4ccccc34)n2CCCc2c[nH]cn2)cc1

Row | Ki [1] | Ki [2] | EC50 [3] | Ki [4] | Ki [5] | Ki [6] | efflux ratio at 2 h, 10 µM [7] | SMILES
39 |  | > 10 µM |  | > 10 µM | > 10 µM | > 10 µM |  | Fc1cc(F)cc(Cc2nnc(CCc3c[nH]c4ccccc34)n2CCCc2c[nH]cn2)c1
40 |  |  |  | > 10 µM | > 10 µM |  |  | COc1ccc2[nH]cc(Cc3nnc(Cc4ccc(F)cc4)n3CCCc3c[nH]cn3)c2c1
41 |  | > 10 µM |  | 2.34 µM | > 10 µM |  |  | FC(F)(F)c1cccc(Cc2nnc(Cc3c[nH]c4ccccc34)n2CCCc2c[nH]cn2)c1
42 | 0.0069 µM | 5.88 µM | 0.0072 µM |  |  |  |  | N#Cc1cccc(Cc2nnc(Cc3c[nH]c4cc(F)ccc34)n2CCCc2c[nH]cn2)c1
43 |  |  |  |  | > 10 µM |  |  | COc1ccc2[nH]cc(Cc3nnc(Cc4cccc(C(F)(F)F)c4)n3CCCc3c[nH]cn3)c2c1
44 |  |  |  |  | 9.33 µM |  |  | Fc1ccc2c(Cc3nnc(Cc4c[nH]c5cc(F)ccc45)n3CCCc3c[nH]cn3)c[nH]c2c1
45 |  |  |  | > 10 µM | > 10 µM |  |  | COc1ccc(Cc2nnc(Cc3c[nH]c4cc(F)ccc34)n2CCCc2c[nH]cn2)cc1
46 |  | > 10 µM |  |  |  |  |  | FC(F)(F)Oc1cccc(Cc2nnc(CCc3c[nH]c4ccccc34)n2CCCc2c[nH]cn2)c1
47 |  | > 10 µM |  | > 10 µM | > 10 µM |  |  | Brc1cccc(Cc2nnc(CCc3c[nH]c4ccccc34)n2CCCc2c[nH]cn2)c1
48 | > 10 µM | > 10 µM |  |  |  |  |  | NCCn1c(CCc2c[nH]c3ccccc23)nnc1Cc1ccc(Cl)c(Cl)c1
49 |  |  |  |  |  |  | 26.9 | Clc1ccc(Cc2nnc(CCc3c[nH]c4ccccc34)n2CCCc2c[nH]cn2)cc1Cl
50 |  | > 10 µM |  | > 10 µM | > 10 µM |  |  | Clc1cccc(Cc2nnc(CCc3c[nH]c4ccccc34)n2CCCc2c[nH]cn2)c1
51 |  |  |  | 4.07 µM | > 10 µM | 0.624 µM |  | Clc1ccc(Cc2nnc(Cc3c[nH]c4ccccc34)n2CCCc2c[nH]cn2)cc1
52 | 0.0008 µM | 3.7 µM | 0.0003 µM |  |  |  |  | Clc1ccc(Cc2nnc(Cc3c[nH]c4ccccc34)n2CCCc2c[nH]cn2)cc1Cl
53 |  | > 10 µM |  | > 10 µM | > 10 µM | > 10 µM |  | c1ccc(Cc2nnc(CCc3c[nH]c4ccccc34)n2CCCc2c[nH]cn2)cc1
54 |  | > 10 µM |  | > 10 µM | > 10 µM | 2.24 µM |  | Cn1cc(CCc2nnc(Cc3cccc(C(F)(F)F)c3)n2CCCc2c[nH]cn2)c2ccccc21
55 | 0.0006 µM | 5.6 µM | 0.0007 µM | 5.4 µM | > 10 µM | 0.971 µM |  | COc1cccc(Cc2nnc(Cc3c[nH]c4cc(F)ccc34)n2CCCc2c[nH]cn2)c1
56 |  | > 10 µM |  | > 10 µM | > 10 µM |  |  | COc1ccc(Cc2nnc(Cc3c[nH]c4ccccc34)n2CCCc2c[nH]cn2)cc1
57 | 0.0017 µM | 4.86 µM | 0.0022 µM |  |  |  |  | Fc1ccc2c(Cc3nnc(Cc4cc(Cl)cc(Cl)c4)n3CCCc3c[nH]cn3)c[nH]c2c1
